The test system of data set [1] is MCEC. Nature of the data set: Inhibitor studies: uptake of F complexes. The data set is classed as cell-based. The settings on record: Mus musculus, read-out: reduction (inhibition) of uptake of F complexes. The method, boiled down:
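Mouse corneal endothelial cells (MCEC; DMEM, 10% FBS, full serum) were seeded at 2.2 × 10^5/well one day before. Complexes of test peptide with Cy5-labelled luciferase plasmid were formed in 10 mM phosphate buffer pH 7.0, added with inhibitor at non-toxic working levels, and incubated 3 h at 37°C. Cells were washed, trypsinised and read by flow cytometry (mean fluorescence, 10 000 gated cells), relative to vehicle (DMSO or water) = 100%.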

Data set [2] concerns MCEC. Nature of the data set: Inhibitor studies: luciferase gene expression mediated by F complexes. The data set is classed as cell-based, mouse.
A further data set deals with CD4+ T-cells. Nature of the data set: T-cell proliferation assay. It is filed as cell-based, mouse. Particulars: 1-MT 0.75 mM. The method, boiled down: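 CD4+ responder T cells from C3H mouse spleens (10^5/well, anti-CD3/CD28 bead-stimulated) were co-cultured 3 days with 5 × 10^4 mitomycin C-treated (40 µg/ml, 30 min) MCEC. The MCEC were untransfected or transfected with test peptide carrying IDO or GFP plasmid, with or without 0.75 mM final 1-methyl-dl-tryptophan. [3H]thymidine (1 µCi/well) was added and incorporation was counted 16 h later.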

Structures are written as SMILES.

Take `CCN(c1nc(N)c(C(=O)NC(=N)N)nc1Cl)C(C)C` [EIPA, 5-(N-ethyl-N-isopropyl)amiloride]: the inhibition at 25 µg/mL with MCEC [1] is 32.9%. Regarding `COC(=O)Nc1nc2ccc(C(=O)c3cccs3)cc2[nH]1` [nocodazole], the “increase of gene expression mediated by F complexes” value in the data set on MCEC [2] (nocodazole 4.5 µg/ml, N/P 20, luciferase 72 h later, relative to vehicle control) worked out at 2.35 times. Further, the inhibition at 4.5 µg/mL with MCEC [1] amounted to 58.2%.

For `CCCCC[C@@H](O)[C@H]1C(=O)O[C@H](C)[C@@H](O)/C=C/C=C/C=C/C=C/C=C(\C)[C@@H](O)C[C@H](O)C[C@H](O)C[C@H](O)C[C@H](O)C[C@H](O)C[C@@H]1O` [Filipin, filipin III], in the data set with MCEC [1], the inhibition at 1 µg/mL was 48.6%.

`C=C1[C@@H](C)[C@H]2[C@H](Cc3ccccc3)NC(=O)[C@]23[C@H](OC(C)=O)/C=C/[C@@](C)(O)C(=O)[C@@H](C)C/C=C/[C@H]3[C@@H]1O` [cytochalasin, cytochalasin D]: the inhibition at 5 µg/mL with MCEC [1] stood at 58.5%. `O=C(N/N=C/c1ccc(O)c(O)c1)c1cc2ccccc2cc1O` [dynasore]: in the data set with MCEC [2] (dynasore 6.8 µg/ml, MCEC), the “toxicity during the longer incubation period used for gene expression assays” value was “pronounced toxicity”. In addition, in the data set on MCEC [1], the inhibition at 6.8 µg/mL turned out to be 64.7%. Turning to `Cn1cc(CC(N)C(=O)O)c2ccccc21` (racemic) [1-MT, 1-methyl-DL-tryptophan], the “effect on the inhibition of T-cell proliferation by IDO-transfected MCEC” value in the data set with CD4+ T-cells was “reversed”.

Usually inhibition stands for the share of the control response that was lost under treatment.

(Values after paper PMC2764440 (Nucleic Acids Research, 2009).)
